In ChEMBL document CHEMBL3826910, “Discovery of 3-(5'-Substituted)-Benzimidazole-5-(1-(3,5-dichloropyridin-4-yl)ethoxy)-1H-indazoles as Potent Fibroblast Growth Factor Receptor Inhibitors: Design, Synthesis, and Biological Evaluation” (J Med Chem, 2016):

How the values were obtained:
[1] = test system: NCI-H1581; assay: Antiproliferative activity against FGFR1-amplified human NCI-H1581 cells after 72 hrs by CCK8/MTT assay; assay type: functional, cell-based; details: NCI-H1581, 72 h
[2] = cells; details: Homo sapiens, RT-112, 72 h
[3] = cells; details: Homo sapiens, SNU-16, 72 h
[4] = cells; details: Homo sapiens, KG-1, 72 h
[5] = test system: NCI-H1581; assay: Antitumor activity against human NCI-H1581 cells xenografted in nude mouse assessed as tumor growth inhibition at 20 mg/kg administered as qd for 21 days measured on day 21 post last dose relative to vehicle-treated control; assay type: functional; details: NCI-H1581, 504 h, read-out: TGI
[6] = molecular target: Vascular endothelial growth factor receptor 2 (Homo sapiens, UniProt P35968); assay: Inhibition of recombinant human VEGFR2 using poly (Glu, Tyr) 4:1 as substrate after 60 mins by ELISA
[7] = molecular target: Fibroblast growth factor receptor 1 (Homo sapiens, UniProt P11362); assay: Inhibition of recombinant human FGFR1 using poly (Glu, Tyr) 4:1 as substrate after 60 mins by ELISA
[8] = Clearance in Sprague-Dawley rat at 1 mg/kg, iv; assay type: ADME, organism-based; details: in vivo
[9] = Half life in Sprague-Dawley rat at 1 mg/kg, iv; assay type: ADME, organism-based; details: in vivo
[10] = Volume of distribution at steady state in Sprague-Dawley rat at 1 mg/kg, iv; assay type: ADME, organism-based; details: in vivo, read-out: Vdss
[11] = AUC (0 to infinity) in Sprague-Dawley rat at 5 mg/kg, po; assay type: ADME, organism-based; set-up: dose 5 mg/kg, route oral, time infinity; details: in vivo
Method in brief: (§1)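 Male SD rats (n = 3) dosed orally by gavage at 5 mg/kg as a suspension in 0.5% CMC-Na. Quantified by LC-MS/MS. An IV arm (1 mg/kg) was run in parallel.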

[12] = Oral bioavailability in Sprague-Dawley rat at 5 mg/kg; assay type: ADME, organism-based; details: in vivo; method in brief: as §1
[13] = Cmax in Sprague-Dawley rat at 5 mg/kg, po; assay type: ADME, organism-based; set-up: dose 5 mg/kg, route oral; details: in vivo; method in brief: as §1
[14] = Tmax in Sprague-Dawley rat at 5 mg/kg, po; assay type: ADME, organism-based; details: in vivo; method in brief: as §1
[15] = AUC (0 to infinity) in Sprague-Dawley rat at 1 mg/kg, iv; assay type: ADME, organism-based; set-up: dose 1 mg/kg, time infinity, route intravenous; details: in vivo
[16] = Cmax in Sprague-Dawley rat at 1 mg/kg, iv; assay type: ADME, organism-based; set-up: dose 1 mg/kg, route intravenous; details: in vivo

Vascular endothelial growth factor receptor 2, sequence (P35968 whole entry): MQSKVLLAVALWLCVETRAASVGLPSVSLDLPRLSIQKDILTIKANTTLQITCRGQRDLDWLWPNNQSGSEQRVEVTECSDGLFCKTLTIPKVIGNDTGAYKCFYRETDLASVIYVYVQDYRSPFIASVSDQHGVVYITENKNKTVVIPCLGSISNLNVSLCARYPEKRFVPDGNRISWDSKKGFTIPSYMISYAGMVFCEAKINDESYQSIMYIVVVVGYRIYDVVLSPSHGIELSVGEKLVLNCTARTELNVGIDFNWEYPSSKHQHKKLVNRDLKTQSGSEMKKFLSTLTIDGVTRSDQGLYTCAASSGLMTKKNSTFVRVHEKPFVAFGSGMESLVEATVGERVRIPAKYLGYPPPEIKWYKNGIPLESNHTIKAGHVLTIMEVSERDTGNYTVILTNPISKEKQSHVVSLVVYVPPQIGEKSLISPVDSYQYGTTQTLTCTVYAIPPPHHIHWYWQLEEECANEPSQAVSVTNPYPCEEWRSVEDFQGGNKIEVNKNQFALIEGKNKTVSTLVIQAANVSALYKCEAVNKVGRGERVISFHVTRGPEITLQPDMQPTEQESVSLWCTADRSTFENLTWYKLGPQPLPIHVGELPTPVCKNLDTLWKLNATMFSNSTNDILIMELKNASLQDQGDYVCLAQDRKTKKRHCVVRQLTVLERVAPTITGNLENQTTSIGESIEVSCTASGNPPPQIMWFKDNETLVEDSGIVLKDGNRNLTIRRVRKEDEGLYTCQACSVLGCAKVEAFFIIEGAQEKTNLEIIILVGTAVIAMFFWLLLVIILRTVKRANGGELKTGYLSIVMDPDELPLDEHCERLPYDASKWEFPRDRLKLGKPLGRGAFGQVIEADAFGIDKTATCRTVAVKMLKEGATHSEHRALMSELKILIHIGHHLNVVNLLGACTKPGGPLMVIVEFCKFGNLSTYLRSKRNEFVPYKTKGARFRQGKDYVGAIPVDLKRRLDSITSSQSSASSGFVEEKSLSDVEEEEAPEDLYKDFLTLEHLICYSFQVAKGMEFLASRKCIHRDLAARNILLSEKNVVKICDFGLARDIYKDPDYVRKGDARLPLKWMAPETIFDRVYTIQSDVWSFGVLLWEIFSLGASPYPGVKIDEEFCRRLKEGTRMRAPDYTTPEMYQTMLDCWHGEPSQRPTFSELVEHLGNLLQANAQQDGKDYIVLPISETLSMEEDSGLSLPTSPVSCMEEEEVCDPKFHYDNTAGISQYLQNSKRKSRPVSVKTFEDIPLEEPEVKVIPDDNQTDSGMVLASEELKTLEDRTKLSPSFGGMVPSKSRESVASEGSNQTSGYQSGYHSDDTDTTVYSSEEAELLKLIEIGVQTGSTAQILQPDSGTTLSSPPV
Fibroblast growth factor receptor 1, sequence (P11362 whole entry): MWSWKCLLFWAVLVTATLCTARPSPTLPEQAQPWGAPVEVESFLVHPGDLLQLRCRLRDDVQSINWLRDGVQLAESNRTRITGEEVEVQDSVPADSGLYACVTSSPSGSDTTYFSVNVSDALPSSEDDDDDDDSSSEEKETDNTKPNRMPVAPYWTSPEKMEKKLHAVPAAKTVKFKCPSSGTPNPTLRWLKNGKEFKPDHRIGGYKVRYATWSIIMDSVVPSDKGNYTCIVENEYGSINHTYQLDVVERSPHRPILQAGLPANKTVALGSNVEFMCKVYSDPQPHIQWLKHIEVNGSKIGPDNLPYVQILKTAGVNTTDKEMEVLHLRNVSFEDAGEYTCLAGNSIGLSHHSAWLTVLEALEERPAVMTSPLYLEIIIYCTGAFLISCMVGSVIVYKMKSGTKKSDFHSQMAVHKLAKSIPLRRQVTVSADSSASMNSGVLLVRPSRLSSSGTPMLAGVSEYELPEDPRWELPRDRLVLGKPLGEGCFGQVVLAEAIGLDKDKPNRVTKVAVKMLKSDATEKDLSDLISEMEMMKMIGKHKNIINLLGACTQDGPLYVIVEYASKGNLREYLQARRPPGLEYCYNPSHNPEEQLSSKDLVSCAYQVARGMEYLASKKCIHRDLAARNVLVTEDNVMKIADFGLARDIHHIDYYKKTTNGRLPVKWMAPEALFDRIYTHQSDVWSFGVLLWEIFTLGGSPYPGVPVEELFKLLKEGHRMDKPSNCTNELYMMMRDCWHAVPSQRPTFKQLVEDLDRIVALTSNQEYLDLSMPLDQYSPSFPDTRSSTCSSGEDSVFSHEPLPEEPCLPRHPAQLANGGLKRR

IC50 [1] [nM]	Compound	other results
5.5	CNc1ccc2[nH]c(-c3n[nH]c4ccc(OC(C)c5c(Cl)cncc5Cl)cc34)nc2c1 (stereo not drawn)	–
92.1	COc1cc(CCc2cc(NC(=O)c3ccc(N4C[C@@H](C)N[C@@H](C)C4)cc3)n[nH]2)cc(OC)c1 [FEXAGRATINIB]	IC50 [2]: 88.4 nM; IC50 [3]: 13.4 nM; IC50 [4]: 6.4 nM; inhibition in vivo at 20 mg/kg [5]: 73.9%
1.9	CC(Oc1ccc2[nH]nc(-c3nc4cc(N5C[C@@H](C)N[C@@H](C)C5)ccc4[nH]3)c2c1)c1c(Cl)cncc1Cl (stereo partly drawn)	IC50 [6]: 9 nM
5020	c1cc(COc2ccc3[nH]nc(-c4nc5cc(N6CCCCC6)ccc5[nH]4)c3c2)ccn1	–
> 10000	CC(Oc1ccc2[nH]nc(-c3nc4ccccc4s3)c2c1)c1c(Cl)cncc1Cl (stereo not drawn)	–
3.3	CC(Oc1ccc2[nH]nc(-c3nc4cc(CCO)ccc4[nH]3)c2c1)c1c(Cl)cncc1Cl (stereo not drawn)	IC50 [6]: 12.6 nM
5.9	CCN1CCN(c2ccc3[nH]c(-c4n[nH]c5ccc(OC(C)c6c(Cl)cncc6Cl)cc45)nc3c2)CC1 (stereo not drawn)	–
582	CC(Oc1ccc2[nH]nc(-c3nc4cc(F)ccc4[nH]3)c2c1)c1c(Cl)cncc1Cl (stereo not drawn)	–
922	Cc1ccc2[nH]c(-c3n[nH]c4ccc(OC(C)c5c(Cl)cncc5Cl)cc34)nc2c1 (stereo not drawn)	–
1	CC(Oc1ccc2[nH]nc(-c3nc4cc(N5CCN(C)CC5)ccc4[nH]3)c2c1)c1c(Cl)cncc1Cl (stereo not drawn)	IC50 [7]: 1 nM; IC50 [6]: 8 nM
1860	c1cncc(COc2ccc3[nH]nc(-c4nc5cc(N6CCCCC6)ccc5[nH]4)c3c2)c1	–
159	Clc1cncc(Cl)c1COc1ccc2[nH]nc(-c3nc4cc(N5CCCCC5)ccc4[nH]3)c2c1	–
30.8	CC(Oc1ccc2[nH]nc(-c3nc4cc(N5CCCCC5)ccc4[nH]3)c2c1)c1c(Cl)ccnc1Cl (stereo not drawn)	–
8.1	CC(Oc1ccc2[nH]nc(-c3nc4cc(N5CCCN(C)CC5)ccc4[nH]3)c2c1)c1c(Cl)cncc1Cl (stereo not drawn)	–
749	Fc1ccc2c(-c3nc4cc(N5CCC(N6CCCCC6)CC5)ccc4[nH]3)[nH]nc2c1	IC50 [7]: 20.3 nM; IC50 [6]: 16.4 nM
1.1	CC(Oc1ccc2[nH]nc(-c3nc4cc(NCCN(C)C)ccc4[nH]3)c2c1)c1c(Cl)cncc1Cl (stereo not drawn)	–
1.2	COCCNc1ccc2[nH]c(-c3n[nH]c4ccc(OC(C)c5c(Cl)cncc5Cl)cc34)nc2c1 (stereo not drawn)	–
1.4	C[C@@H](Oc1ccc2[nH]nc(-c3nc4cc(CCO)ccc4[nH]3)c2c1)c1c(Cl)cncc1Cl	clearance [8]: 28.3 mL/min/kg; half-life [9]: 7.3 h; Vd [10]: 17.6 L/kg; AUC(0-inf) [11]: 664 ng·h/mL; bioavailability [12]: 22%; Cmax [13]: 195 ng/mL; Tmax [14]: 0.8 h; AUC(0-inf) [15]: 582 ng·h/mL; Cmax [16]: 735 ng/mL

IC50 [1] [nM]	Compound	other results
> 100	C[C@H](Oc1ccc2[nH]nc(-c3nc4cc(CCO)ccc4[nH]3)c2c1)c1c(Cl)cncc1Cl	–
315	COc1ccc2[nH]c(-c3n[nH]c4ccc(OC(C)c5c(Cl)cncc5Cl)cc34)nc2c1 (stereo not drawn)	–
380	CCC(Oc1ccc2[nH]nc(-c3nc4cc(N5CCCCC5)ccc4[nH]3)c2c1)c1c(Cl)cncc1Cl (stereo not drawn)	–
1.6	CC(Oc1ccc2[nH]nc(-c3nc4cc(C5CCN(C)CC5)ccc4[nH]3)c2c1)c1c(Cl)cncc1Cl (stereo not drawn)	IC50 [6]: 7.8 nM
14.1	CC(Oc1ccc2[nH]nc(-c3nc4cc(N5CCCCC5)ccc4[nH]3)c2c1)c1c(Cl)cncc1Cl (stereo not drawn)	–
> 10000	Cc1cccc2[nH]c(-c3n[nH]c4ccc(OC(C)c5c(Cl)cncc5Cl)cc34)nc12 (stereo not drawn)	–
403	CC(Oc1ccc2[nH]nc(-c3nc4ccccc4[nH]3)c2c1)c1c(Cl)cncc1Cl (stereo not drawn)	–
10.3	CC(Oc1ccc2[nH]nc(-c3nc4cc(N5CCC(N6CCCCC6)CC5)ccc4[nH]3)c2c1)c1c(Cl)cncc1Cl (stereo not drawn)	–
2.2	CC(Oc1ccc2[nH]nc(-c3nc4cc(N5CCOCC5)ccc4[nH]3)c2c1)c1c(Cl)cncc1Cl (stereo not drawn)	–
1230	c1ccc(COc2ccc3[nH]nc(-c4nc5cc(N6CCCCC6)ccc5[nH]4)c3c2)nc1	–
130	C[C@H](Oc1ccc2[nH]nc(-c3nc4cc(N5CCN(C)CC5)ccc4[nH]3)c2c1)c1c(Cl)cncc1Cl	IC50 [7]: 9.4 nM
0.8	CC(Oc1ccc2[nH]nc(-c3nc4cc(N(C)C(=O)CN(C)C)ccc4[nH]3)c2c1)c1c(Cl)cncc1Cl (stereo not drawn)	IC50 [6]: 2.5 nM
–	CC(Oc1ccc2[nH]nc(-c3nc4c(N5CCCCC5)cccc4[nH]3)c2c1)c1c(Cl)cncc1Cl (stereo not drawn)	IC50 [7]: > 1000 nM
< 0.5	C[C@@H](Oc1ccc2[nH]nc(/C=C/c3cnn(CCO)c3)c2c1)c1c(Cl)cncc1Cl [LY-2874455]	IC50 [6]: 5.8 nM
3070	Clc1cnccc1COc1ccc2[nH]nc(-c3nc4cc(N5CCCCC5)ccc4[nH]3)c2c1	–
817	CC(Oc1ccc2[nH]nc(-c3cc4ccccc4[nH]3)c2c1)c1c(Cl)cncc1Cl (stereo not drawn)	–
3040	CC(Oc1ccc2[nH]nc(-c3nc4ccccc4o3)c2c1)c1c(Cl)cncc1Cl (stereo not drawn)	–
